The values that follow come from ChEMBL document CHEMBL1135466, “Potent antimalarial febrifugine analogues against the plasmodium malaria parasite” (J Med Chem, 2002).

A short description of assay [1]: In vitro antimalarial activity against the Plasmodium falciparum FCR3. The class given is functional.
Assay [2] relates to FM3A. The assay can be described thus: Selectivity ratio of cytotoxicity against FM3A cells to antimalarial activity against Plasmodium falciparum FCR3. The class given is functional, Mus musculus.
Assay [3] relates to FM3A. Description: In vitro cytotoxicity against mouse mammary FM3A cells. The class given is cell-based.
The test system of assay [4] is Plasmodium berghei. The assay can be described thus: (§1) In vivo antimalarial activity against Plasmodium berghei infected mice (Mus musculus). The class given is functional. The method, boiled down:
(§2)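 Infected mice were dosed, and activity is reported as the doses giving 50% and 90% effect (ED50 and ED90), in µmol/kg.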

The subject of assay [5] is Plasmodium berghei. Described as §1. The class given is functional. The method, boiled down:
as §2
This is another data set of the same source.

Each structure is given as a SMILES string. Bounds are passed on as bounds.

What is called EC50 is the concentration giving half of the maximal effect. Read a high EC50 as a less potent agent. Take `CC1(C)[C@H](n2cnc3ccccc3c2=O)C(=O)C[C@H]2[C@@H](O)CCCN21`: the EC50 in assay [1] is 2.8 nM. Moreover, in the assay with FM3A [2], the Selectivity was found to be 857.
For `CC1(C)[C@@H](n2cnc3ccccc3c2=O)C(=O)C[C@@H]2[C@@H](O)CCCN21`, in that order: 1.6 nM and 238.
In the case of `CCOC(=O)N1CCC[C@H](O)C1CC(=O)Cn1cnc2ccccc2c1=O` (some centres undefined), the concentration for a half-maximal effect (EC50) was 4800 nM in assay [1] and over 17000 nM in the assay on FM3A [3]. Further, the Selectivity with FM3A [2] is on record as over 3.5.
As for `O=C(CC1NCCC[C@@H]1O)Cn1cnccc1=O` (some centres undefined), the concentration for a half-maximal effect (EC50) with FM3A [3] is over 19000 nM. Further, the Selectivity in the assay with FM3A [2] was over 32.
In general, ED50 refers to the dose that gives a 50% effect, or the effect in half of the subjects. A low value points to an effect at a small dose. In the assay on FM3A [3], `O=c1c2ccccc2ncn1C[C@@H]1C[C@@H]2[C@@H](O)CCCN2CO1` gave an EC50 of 3800 nM. In addition, the ED50 is over 180 µmol/kg with Plasmodium berghei [4] and 82 µmol/kg in the assay on Plasmodium berghei [5]. Also, in the assay with FM3A [2], the Selectivity stood at 1027.
On to `COCO[C@H]1CCCN2CO[C@H](Cn3cnc4ccccc4c3=O)C[C@H]12`, for which the EC50 came to 8.6 nM in assay [1] and 2500 nM in the assay on FM3A [3]. In addition, the Selectivity with FM3A [2] is on record as 291.
In the case of `O=c1c2ccccc2ccn1CC1(O)CC2NCCC[C@@H]2O1` (some centres undefined), the EC50 was 2100 nM in assay [1] and over 6300 nM in the assay on FM3A [3]. The Selectivity in the assay with FM3A [2] is reported as over 3.
On to `O=c1c2ccccc2ncn1C[C@@H]1C[C@@H]2[C@H](O)CCCN2CO1`, for which the EC50 is 840 nM in assay [1] and over 25000 nM in the assay with FM3A [3]. For the same compound, in the assay with FM3A [2], the Selectivity is recorded as over 30.
The matching figures for `O=C(CC1NCCC[C@@H]1O)Cn1ccc2ccccc2c1=O` (some centres undefined): 500 nM, over 16000 nM and over 32.
For `CNc1ccccc1C(=O)NC1[C@@H](O)C[C@@H]2[C@@H](O)CCCN2C1(C)C` (some centres undefined), in that order: 600 nM, over 17000 nM and over 28.
The matching figures for `CC1(C)[C@@H](n2cnc3ccccc3c2=O)[C@H](O)C[C@@H]2[C@@H](O)CCCN21`: 300 nM, 85000 nM and 283.
With `CC1(C)[C@@H](n2cnc3ccccc3c2=O)[C@@H](O)C[C@@H]2[C@@H](O)CCCN21`, the EC50 was 400 nM in assay [1] and 2800 nM in the assay with FM3A [3]. Moreover, in the assay with FM3A [2], the Selectivity stood at 70.
The matching figures for `CC1(C)[C@@H](n2cnc3ccccc3c2=O)C(=O)C[C@@H]2[C@@H](O)CCC[N+]21[O-]` (some centres undefined): 100 nM, over 29000 nM and over 290.
Take `CC1(C)[C@H](n2cnc3ccccc3c2=O)[C@H](O)C[C@H]2[C@@H](O)CCCN21`: the figures for the EC50 (in assay [1]; with FM3A [3]) were 800 nM and over 24000 nM, respectively. Moreover, the Selectivity in the assay with FM3A [2] is recorded as over 30.
For `CC(=O)O[C@H]1CCCN2[C@H]1CC(=O)[C@@H](n1cnc3ccccc3c1=O)C2(C)C`, in that order: 19 nM, 7000 nM and 368.
For `CC(=O)O[C@H]1CCCN2[C@H]1C[C@@H](OC(C)=O)[C@@H](n1cnc3ccccc3c1=O)C2(C)C`, in that order: 7000 nM, over 21000 nM and over 3.
For `CC(=O)O[C@H]1CCCN2[C@H]1C[C@@H](O)[C@@H](n1cnc3ccccc3c1=O)C2(C)C`, in that order: 400 nM, over 11000 nM and over 28.
For the compound `CC1(C)[C@H](n2cnc3ccccc3c2=O)[C@@H](O)C[C@H]2[C@@H](O)CCCN21`, the results for the EC50 (in assay [1]; in the assay with FM3A [3]) were 3400 nM and over 100000 nM, respectively. For the same compound, the Selectivity in the assay on FM3A [2] is given as over 28.
With `CC1(C)[C@@H](n2cnc3ccccc3c2=O)C(=O)C[C@@H]2C(=O)CCCN21`, the results for the EC50 (in assay [1]; with FM3A [3]) were 1.9 nM and 5900 nM, respectively. The Selectivity in the assay with FM3A [2] is recorded as over 3105.
For `CC(=O)O[C@H]1CCCN2[C@@H]1CC(=O)[C@H](n1cnc3ccccc3c1=O)C2(C)C`, in that order: 3.6 nM, 1300 nM and 361.
On to `CC1(C)[C@@H](N2CNc3ccccc3C2=O)[C@@H](O)C[C@@H]2[C@@H](O)CCCN21`, for which the EC50 was 420 nM in assay [1] and over 16000 nM in the assay with FM3A [3]. Besides, the Selectivity with FM3A [2] is reported as over 38.
As for `CC1(C)[C@@H](n2cnc3ccccc3c2=O)C=C[C@@H]2[C@@H](O)CCCN21`, the EC50 in assay [1] is 4800 nM; with FM3A [3] it was over 32000 nM. The Selectivity in the assay with FM3A [2] is over 7.
As for `CC1(C)[C@@H](n2cnc3ccccc3c2=O)CC[C@@H]2[C@@H](O)CCCN21`, the EC50 was 830 nM in assay [1] and over 22000 nM with FM3A [3]. Moreover, the Selectivity in the assay on FM3A [2] is over 27.
The matching figures for `COC1=C[C@@H]2[C@@H](O)CCCN2C(C)(C)[C@H]1n1cnc2ccccc2c1=O`: 1300 nM, over 66000 nM and over 51.
Consider `O=c1c2ccccc2ncn1C[C@@H](O)CC1NCCC[C@@H]1O` (some centres undefined), for which the response in assay [1] was half-maximal at 20 nM (EC50). For the same compound, in the assay with Plasmodium berghei [5], the 50% effect level (ED50) was put at a dose of 2.9 µmol/kg and the ED90 was determined as 22 µM/kg. In addition, in the assay on FM3A [2], the Selectivity worked out at 750.
In the case of `O=c1ccncn1CC1(O)CC2NCCC[C@@H]2O1` (some centres undefined), the EC50 is 40 nM in assay [1] and 7000 nM in the assay with FM3A [3]. Besides, the Selectivity with FM3A [2] is reported as 175.
Consider `O=C(CC1NCCCC1=O)Cn1cnc2ccccc2c1=O` (centres undefined), for which, in assay [1], the response was half-maximal at 20 nM (EC50). This compound also showed an EC50 with FM3A [3] of 10000 nM. In the assay on Plasmodium berghei [5], this compound showed an ED50 of 1.3 µmol/kg and an ED90 of 6.2 µM/kg. The Selectivity in the assay with FM3A [2] stood at 500.
For `CC(=O)O[C@H]1CCCN(C(C)=O)C1CC(=O)Cn1cnc2ccccc2c1=O` (some centres undefined), the EC50 is 910 nM in assay [1] and over 29000 nM in the assay on FM3A [3]. The Selectivity in the assay on FM3A [2] is on record as over 32.
Compound `C[C@@H]1CC[C@H]2[C@@H](C)C(=O)O[C@@H]3O[C@@]4(C)CC[C@@H]1[C@]32OO4` [ARTEMISININ] had an EC50 in assay [1] of 10 nM. The compound also yielded an ED90 in the assay on Plasmodium berghei [5] of 46 µM/kg. Moreover, the Selectivity in the assay on FM3A [2] is 1000.
In assay [1], `CCN(CC)CCCC(C)Nc1ccnc2cc(Cl)ccc12` (centres undefined) [CHLOROQUINE] registered an EC50 of 18 nM. In the assay on Plasmodium berghei [5], this compound returned an ED50 of 4.7 µmol/kg and an ED90 of 9.4 µM/kg.
`O=C(C[C@@H]1NCCC[C@H]1O)Cn1cnc2ccccc2c1=O` [FEBRIFUGINE] returned an EC50 in assay [1] of 700 nM. In addition, in the assay with Plasmodium berghei [5], the 50% effect level (ED50) was put at a dose of 1 µmol/kg and the ED90 came to 5 µM/kg. Also, in the assay with FM3A [2], the Selectivity is 243.
The matching figures for `O=c1c2ccccc2ncn1CC1(O)C[C@@H]2NCCC[C@@H]2O1` (some centres undefined) [ISOFEBRIFUGINE]: 3.4 nM, 211 µmol/kg, over 267 µM/kg and 53.
